Laboratory results reported in ChEMBL document CHEMBL4330127, “Discovery of Novel Pyruvate Dehydrogenase Kinase 4 Inhibitors for Potential Oral Treatment of Metabolic Diseases” (J Med Chem, 2019).
Activity calls are given as the source filed them. The rule behind the calls is not given here.

How the values were obtained:
[1] = target: [Pyruvate dehydrogenase (acetyl-transferring)] kinase isozyme 4, mitochondrial (Homo sapiens, UniProt Q16654); test: Inhibition of PDK4 (unknown origin)
[2] = target: CYP3A (Homo sapiens, UniProt P08684+P20815+P24462+Q9HB55); test: Inhibition of CYP3A in human liver microsomes assessed as reduction in midazolam 1'-hydroxylation by tandem mass spectrometry analysis; type: ADME; settings: probe midazolam (1'-hydroxylation)
Summary of the method: (§1)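 Pooled human liver microsomes; test compound at final 0–50 μM in a cocktail incubation with probe substrates: midazolam 1′-hydroxylation (CYP3A), SN-38 glucuronidation (UGT1A1), trifluoperazine N-glucuronidation (UGT1A4), mycophenolic acid glucuronidation (UGT1A9), naloxone 3-glucuronidation (UGT2B7). Metabolites measured by tandem MS; IC50 determined; duplicate.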

[3] = tested on: HCT-116; test: Induction of apoptosis in human HCT116 cells assessed as late apoptotic cells at 25 uM after 24 hrs by Annexin V/propidium iodide staining based flow cytometry (reference value: 8.36%); type: functional
[4] = tested on: HCT-116; test: Induction of apoptosis in human HCT116 cells assessed as early apoptotic cells at 50 uM after 24 hrs by Annexin V/propidium iodide staining based flow cytometry (reference value: 4.36%); type: functional
[5] = tested on: HCT-116; test: Cell cycle arrest in human HCT116 cells assessed as accumulation at G2/M phase at 50 uM after 24 hrs propidium iodide staining based flow cytometry (reference value: 22.2%); type: functional
Summary of the method: (§2)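 HCT116 and RKO cells were treated with compound alone or with oxaliplatin for 24 h before harvest. Cells were stained with propidium iodide, and DNA content was analysed by flow cytometry. Cell-cycle phase populations, including sub-G1, are given as percentages.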

[6] = tested on: HCT-116; test: Cell cycle arrest in human HCT116 cells assessed as accumulation at G1/G0 phase at 25 uM after 24 hrs propidium iodide staining based flow cytometry (reference value: 42%); type: functional; summary of the method: as §2
[7] = tested on: RKO; test: Cell cycle arrest in human RKO cells assessed as accumulation at S phase at 25 uM after 24 hrs propidium iodide staining based flow cytometry (reference value: 19.2%); type: functional
[8] = tested on: RKO; test: Antiproliferative activity against human RKO cells up to 50 uM up to 72 hrs by CCK8 assay; type: functional, cell-based
Summary of the method: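 HCT116 and RKO cells were treated with compound alone or with oxaliplatin and grown for 0–72 h. Viability was read by CCK-8 colorimetry at 450 nm.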

[9] = tested on: HCT-116; test: Inhibition of colony formation in human HCT116 cells at 10 to 50 […] after 7 days by crystal violet staining based assay; type: functional, cell-based
Summary of the method: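 HCT116 and RKO cells seeded in 6-well plates and treated with compound for 7 days. Cells then fixed and stained with crystal violet to score colony formation.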

[10] = tested on: L929; test: Cytotoxicity against mouse L929 cells; type: cell-based
[11] = tested on: Vero; test: Cytotoxicity against African green monkey Vero cells; type: cell-based; settings: Chlorocebus sabaeus
[12] = tested on: HCT-116; test: Induction of apoptosis in human HCT116 cells assessed as late apoptotic cells at 50 uM after 24 hrs by Annexin V/propidium iodide staining based flow cytometry (reference value: 8.36%); type: functional
[13] = Half life in rat at 5 mg/kg, iv; type: ADME, organism-based; settings: in vivo
[14] = tested on: HCT-116; test: Induction of apoptosis in human HCT116 cells assessed as live cells at 10 uM after 24 hrs by Annexin V/propidium iodide staining based flow cytometry (reference value: 84.4%); type: functional
[15] = tested on: RKO; test: Induction of apoptosis in human RKO cells assessed as late apoptotic cells at 50 uM after 24 hrs by Annexin V/propidium iodide staining based flow cytometry (reference value: 7.42%); type: functional
[16] = tested on: HCT-116; test: Cell cycle arrest in human HCT116 cells assessed as accumulation at G2/M phase at 25 uM after 24 hrs propidium iodide staining based flow cytometry (reference value: 22.2%); type: functional; summary of the method: as §2
[17] = tested on: RKO; test: Induction of apoptosis in human RKO cells assessed as increase in Bax expression at 10 to 50 uM after 24 hrs by Western blot analysis; type: functional, cell-based
Summary of the method: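 HCT116 and RKO cells given a range of compound doses for 24 h; lysates probed by Western blot for apoptosis-related proteins (p53, BAX, BCLxL).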

[18] = tested on: RKO; test: Induction of apoptosis in human RKO cells after 24 hrs by Annexin V/propidium iodide staining based flow cytometry; type: functional, cell-based
[19] = AUC (0 to infinity) in rat at 10 mg/kg, po; type: ADME, organism-based; design: dose 10 mg/kg, route oral, time infinity; settings: in vivo
Summary of the method: (§3)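 Male rats given a single dose, 5 mg/kg intravenously or 10 mg/kg orally. Plasma PK parameters were reported as mean ± SD: AUCt, AUC∞, Cmax, Tmax, T1/2, CL, Vss and oral bioavailability F.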

[20] = Cmax in rat at 10 mg/kg, po; type: ADME, organism-based; design: dose 10 mg/kg, route oral; settings: in vivo; summary of the method: as §3
[21] = tested on: RKO; test: Cell cycle arrest in human RKO cells assessed as accumulation at G1/G0 phase at 25 uM after 24 hrs propidium iodide staining based flow cytometry (reference value: 39.9%); type: functional; summary of the method: as §2
[22] = tested on: RKO; test: Cell cycle arrest in human RKO cells assessed as accumulation at sub-G1 phase at 25 uM after 24 hrs propidium iodide staining based flow cytometry (reference value: 17.6%); type: functional
[23] = tested on: RKO; test: Cell cycle arrest in human RKO cells assessed as accumulation at sub-G1 phase at 10 uM after 24 hrs propidium iodide staining based flow cytometry (reference value: 17.6%); type: functional
[24] = tested on: HCT-116; test: Cell cycle arrest in human HCT116 cells assessed as accumulation at sub-G1 phase at 10 uM after 24 hrs propidium iodide staining based flow cytometry (reference value: 17.8%); type: functional; summary of the method: as §2
[25] = tested on: RKO; test: Induction of apoptosis in human RKO cells assessed as live cells at 10 uM after 24 hrs by Annexin V/propidium iodide staining based flow cytometry (reference value: 82.4%); type: functional
[26] = tested on: HCT-116; test: Cell cycle arrest in human HCT116 cells assessed as accumulation at G2/M phase at 25 uM after 24 hrs in presence of oxaliplatin propidium iodide staining based flow cytometry (reference value: 28.2%); type: functional; summary of the method: as §2
[27] = target: Cytochrome P450 2D6 (Homo sapiens, UniProt P10635); test: Inhibition of CYP2D6 in human liver microsomes assessed as reduction in dextromethorphan O-demethylation by tandem mass spectrometry analysis; type: ADME
Chain of Cytochrome P450 2D6 (P10635 whole entry): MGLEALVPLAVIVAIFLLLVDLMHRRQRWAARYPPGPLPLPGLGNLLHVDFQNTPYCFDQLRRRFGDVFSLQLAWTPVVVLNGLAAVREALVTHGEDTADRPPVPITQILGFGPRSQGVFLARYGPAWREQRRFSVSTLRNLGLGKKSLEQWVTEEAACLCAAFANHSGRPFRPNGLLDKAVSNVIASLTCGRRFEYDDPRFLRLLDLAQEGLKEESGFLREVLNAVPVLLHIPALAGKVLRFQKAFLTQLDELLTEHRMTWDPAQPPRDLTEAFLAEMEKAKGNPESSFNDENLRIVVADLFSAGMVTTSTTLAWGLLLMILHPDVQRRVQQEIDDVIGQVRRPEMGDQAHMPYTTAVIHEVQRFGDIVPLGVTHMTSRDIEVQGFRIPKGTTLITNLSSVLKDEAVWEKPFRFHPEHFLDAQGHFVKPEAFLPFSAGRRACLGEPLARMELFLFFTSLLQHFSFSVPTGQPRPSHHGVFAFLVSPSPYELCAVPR
Summary of the method: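 Pooled human liver microsomes incubated with compound at 0–50 μM final; CYP probe activities (phenacetin O-deethylation for 1A2, tolbutamide 4-hydroxylation for 2C9, omeprazole hydroxylation for 2C19, dextromethorphan O-demethylation for 2D6) run as a cocktail incubation and quantified by tandem MS; duplicates; IC50 derived.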

[28] = tested on: RKO; test: Induction of apoptosis in human RKO cells assessed as late apoptotic cells at 25 uM after 24 hrs by Annexin V/propidium iodide staining based flow cytometry (reference value: 7.42%); type: functional
[29] = target: UDP-glucuronosyltransferase 2B7 (Homo sapiens, UniProt P16662); test: Inhibition of UGT2B7 in human liver microsomes assessed as reduction in naloxone 3-glucuronidation by tandem mass spectrometry analysis; type: ADME; summary of the method: as §1
Chain of UDP-glucuronosyltransferase 2B7 (P16662 whole entry): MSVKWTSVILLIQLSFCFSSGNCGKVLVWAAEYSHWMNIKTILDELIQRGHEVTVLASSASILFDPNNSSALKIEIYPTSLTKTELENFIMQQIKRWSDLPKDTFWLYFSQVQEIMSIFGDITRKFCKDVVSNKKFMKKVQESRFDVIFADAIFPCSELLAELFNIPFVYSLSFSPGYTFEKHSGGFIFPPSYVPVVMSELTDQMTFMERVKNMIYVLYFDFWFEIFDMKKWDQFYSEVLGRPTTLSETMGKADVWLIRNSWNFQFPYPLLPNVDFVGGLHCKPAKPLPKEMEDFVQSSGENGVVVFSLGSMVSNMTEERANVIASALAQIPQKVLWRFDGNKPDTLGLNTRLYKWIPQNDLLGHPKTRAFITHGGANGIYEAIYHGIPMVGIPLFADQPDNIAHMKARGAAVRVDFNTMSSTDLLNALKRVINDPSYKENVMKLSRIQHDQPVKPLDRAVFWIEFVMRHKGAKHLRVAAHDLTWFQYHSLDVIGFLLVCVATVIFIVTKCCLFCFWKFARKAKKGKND

[30] = tested on: RKO; test: Induction of apoptosis in human RKO cells assessed as live cells at 50 uM after 24 hrs by Annexin V/propidium iodide staining based flow cytometry (reference value: 82.4%); type: functional
[31] = tested on: HCT-116; test: Cell cycle arrest in human HCT116 cells assessed as accumulation at sub-G1 phase at 25 uM after 24 hrs in presence of oxaliplatin propidium iodide staining based flow cytometry (reference value: 25.1%); type: functional; summary of the method: as §2
[32] = tested on: HCT-116; test: Induction of apoptosis in human HCT116 cells assessed as necrotic cells at 25 uM after 24 hrs by Annexin V/propidium iodide staining based flow cytometry (reference value: 2.92%); type: functional

Chain of [Pyruvate dehydrogenase (acetyl-transferring)] kinase isozyme 4, mitochondrial (Q16654 whole entry): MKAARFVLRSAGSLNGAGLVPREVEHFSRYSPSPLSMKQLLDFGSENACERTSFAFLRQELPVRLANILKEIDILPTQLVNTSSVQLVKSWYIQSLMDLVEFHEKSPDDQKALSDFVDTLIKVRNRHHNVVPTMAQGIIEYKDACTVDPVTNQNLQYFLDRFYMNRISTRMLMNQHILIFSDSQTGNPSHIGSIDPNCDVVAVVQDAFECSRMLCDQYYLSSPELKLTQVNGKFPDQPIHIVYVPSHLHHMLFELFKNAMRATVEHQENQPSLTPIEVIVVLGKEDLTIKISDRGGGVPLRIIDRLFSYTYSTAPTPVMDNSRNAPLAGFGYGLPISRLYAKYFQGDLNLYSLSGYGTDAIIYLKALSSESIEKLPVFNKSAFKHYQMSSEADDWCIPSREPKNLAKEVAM

For Cl.O=C1c2ccccc2C(=O)c2c1cccc2-c1cnn(C2CCNCC2)c1, the IC50 [1] was 0.084 µM, the IC50 [2] was 36.6 µM and the Activity [3] was 23.9%. The Activity [4] was 4.1%, the Activity [5] was 5.3% and the Activity [6] was 19%. The Activity [7] was 6%, the Activity [8] was “Active” and the inhibition [9] was “Active”. It also gave an IC50 [10] of 35.8 µM, an IC50 [11] of 36.4 µM and an Activity [12] of 54.5%. It also gave a half-life [13] of 7.06 h, an Activity [14] of 77.9% and an Activity [15] of 49%. The Activity [16] was 37.1%, the Activity [17] was “Active” and the Activity [18] was “Dose-dependent effect”. The AUC(0-inf) [19] was 18500 ng·h/mL, the Cmax [20] was 565 ng/mL and the Activity [21] was 13.7%. The Activity [22] was 58.7%, the Activity [23] was 21.4% and the Activity [24] was 14.4%. For the same compound, the Activity [25] was 82.8%, the Activity [26] was 33.5% and the IC50 [27] was greater than 50 µM. It also gave an Activity [28] of 39.4%, an IC50 [29] greater than 50 µM and an Activity [30] of 9.59%. For the same compound, the Activity [31] was 36% and the Activity [32] was 19.6%.
